Experimental data taken from PubChem BioAssay.
Results filed as inconclusive are left out.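 The calls were made as follows, unless noted: active = viability at or below 27.92% in each of two runs, the all-compound median minus 4 SD; inconclusive = no clear call, values can overlap the other calls; inactive = the rest.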

How the values were obtained:
[1] = S. cerevisiae growth inhibition in permissive medium (OD615), pilot counter-assay for S. cerevisiae lifespan shortening project, permissive growth control (AID 705;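 active = growth inhibition above 25% in both replicates, a cutoff set 3 SD above the mean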); conditions: OD615, 24 h, at 10 µM, stronger effect = higher value
Procedure, shortened: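 System: S. cerevisiae with engineered DeaD lifespan system / Measured by: absorbance (optical density) at 615 nm / Read-out: reduction in yeast growth (OD615) / Times: 4 h cell pre-growth, 24 h exposure at 30 °C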

[2] = S. cerevisiae growth inhibition in restrictive medium, OD615, pilot screen, restrictive growth control, yeast lifespan reduction project (AID 706;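 active = growth inhibition above a set limit, 3 SD over mean compound inhibition, in both replicates, cut at about 43% in these data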;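 also: modified DeaD lifespan yeast strain shifted to restrictive glucose medium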); conditions: OD615, 48 h, at 10 µM, stronger effect = higher value
Procedure, shortened: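 System: Engineered S. cerevisiae DeaD strain | Buffer or medium: Glucose-based CSMM-D restrictive medium | Schedule: 4 h pre-incubation, 48 h exposure at 30 °C | Technique: Optical density at 615 nm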

[3] = doxorubicin toxicity protection in MRP-1 cells – H69AR cells, CellTiter-Glo, duplicate, MRP-1 activator project, pilot screen (AID 807;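 active = viability increase at or above a cutoff of the median across tested compounds plus 3 SD, cut at about 8.5% in these data, passing the limit was not always enough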;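 also: compound pretreatment 18-22 h then 72 h combined with doxorubicin; 0% = doxorubicin alone and 100% = vehicle without doxorubicin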); conditions: H69AR viability with doxorubicin, CellTiter-Glo luminescence; at 10 µM; stronger effect = higher value
[4] = viability of HCT116 without oncogenic beta-catenin – human colon tumor cells, pilot screen (AID 823;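 active = cell viability at or below a set limit in both duplicate runs, the limit being the all-compound median minus 4 SD, cut at about 23% in these data, passing the limit was not always enough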;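 also: 0% = wells killed by 20 µM Hyamine and 100% = untreated DMSO cell wells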); conditions: HCT116 beta-catenin knockout viability, CellTiter-Glo, 60 h; at 10 µM; stronger effect = lower value
[5] = viability of PTEN-null HCT116 cells – cell-based, HCT116 clonal line, CellTiter-Glo, pilot screen (AID 824); conditions: HCT116 PTEN-deleted viability, 60 h, at 10 µM, stronger effect = lower value;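 also: 0% = 20 µM Hyamine control and 100% = vehicle cell control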
[6] = RAM pathway blockade in budding yeast – dse1pr::URA3 reporter, 5-FOA selection, pilot screen (AID 869;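 active = inhibition over a set limit, the all-compound mean plus 3 SD, in both replicate runs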;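 also: 0% = DMSO wells with no growth and 100% = 10 µM 1-NA-PP1 with full growth; RAM network block rescues cells from 5-FOA so hits raise OD615 growth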); conditions: S. cerevisiae dse1pr::URA3 5-FOA growth, OD615, 2 d; at 10 µM; stronger effect = higher value; strain carries analog-sensitive mutant Cbk1 kinase
[7] = RAM signaling pathway blockade in yeast – S. cerevisiae, Pdr1DBD-CYC8 efflux-inhibited sensitized strain, primary screen (AID 1298;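 active = RAM network inhibition above 8.4% in each of two replicates, 3 SD over the compound average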;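 also: 0% = DMSO untreated cells without growth and 100% = 10 µM 1-NA-PP1 full growth; higher means more yeast growth rescued from 5-FOA killing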); conditions: S. cerevisiae cbk1-as DSE1-URA3 strain, 5-FOA growth OD615, 2 d; at 50 µM; stronger effect = higher value

Cc1ccc(S(=O)(=O)Cc2ccc(C(=O)N3CCCCCC3)o2)cc1
inactive: growth inhibition [1] -10.6% | growth inhibition [2] -22.4% | viability increase [3] -1.93% | viability [4] 98.8% | viability [5] 96.2% | inhibition [6] 1.73% | RAM network inhibition [7] 8.33%

CS(=O)(=O)Nc1ccc2c3c(cccc13)CC2
inactive: growth inhibition [1] -15.4% | growth inhibition [2] -15.1% | viability increase [3] -1.25% | viability [4] 97.7% | viability [5] 90.1% | inhibition [6] 1.14% | RAM network inhibition [7] 7.52%

COc1ccc(CN2CC34C=CC(O3)C(C(=O)O)C4C2=O)cc1 (stereo not drawn)
inactive: growth inhibition [1] -1.83% | growth inhibition [2] -0.315% | viability increase [3] -0.17% | viability [4] 92.6% | viability [5] 97.1% | inhibition [6] 0.585% | RAM network inhibition [7] 3.17%

Cc1nn(C)c(C)c1S(=O)(=O)N(CC(=O)Nc1ccc2c(c1)OCO2)c1ccc(C(C)C)cc1
inactive: growth inhibition [1] -19.5% | growth inhibition [2] -7.85% | viability increase [3] -2.38% | viability [4] 102% | viability [5] 99.4% | inhibition [6] 2.36% | RAM network inhibition [7] 2.62%

COC(=O)C1CCN(C(c2cc(OC)c(OC)c(OC)c2)c2sc3nc(C)nn3c2O)CC1 (stereo not drawn)
inactive: growth inhibition [1] -10.8% | growth inhibition [2] -17.2% | viability increase [3] -1.81% | viability [4] 102% | viability [5] 93% | inhibition [6] 2.08% | RAM network inhibition [7] 3.91%

CSC1=C(C#N)C(c2ccc(C(C)C)cc2)CC(=O)N1 (stereo not drawn)
inactive: growth inhibition [1] -4.75% | growth inhibition [2] -18.3% | viability increase [3] 0.04% | viability [4] 99.6% | viability [5] 91% | inhibition [6] 2% | RAM network inhibition [7] 1.87%

O=C(Cn1nnc(-c2ccccc2F)n1)NCCc1ccccc1
inactive: growth inhibition [1] -13.3% | growth inhibition [2] -7.54% | viability increase [3] -0.89% | viability [4] 97.4% | viability [5] 94% | inhibition [6] 1.33% | RAM network inhibition [7] 0.36%

COc1ccc(S(=O)(=O)N2CCCC2C(=O)Nc2ccc(C(C)=O)cc2)cc1 (stereo not drawn)
inactive: growth inhibition [1] -19.4% | growth inhibition [2] -11% | viability increase [3] -0.66% | viability [4] 97.6% | viability [5] 95.8% | inhibition [6] 2.13% | RAM network inhibition [7] 1.47%

CC(C)CC(=O)Nc1ccc2oc(-c3cccnc3)nc2c1
inactive: growth inhibition [1] 2.48% | growth inhibition [2] 2.53% | viability increase [3] -1.73% | viability [4] 100% | viability [5] 94% | inhibition [6] 1.53% | RAM network inhibition [7] -0.72%

COc1ccc(-c2nc3cnccn3c2Nc2ccc3c(c2)OCO3)cc1
inactive: growth inhibition [1] -10.7% | growth inhibition [2] 3.96% | viability increase [3] -6.6% | viability [4] 70.9% | viability [5] 62.8% | inhibition [6] -0.105% | RAM network inhibition [7] 0.16%

Cc1ccccc1OCc1nc(-c2ccc(-n3cccc3)cc2)no1
inactive: growth inhibition [1] -22.8% | growth inhibition [2] -18.9% | viability increase [3] -0.53% | viability [4] 81.3% | viability [5] 84% | inhibition [6] 2% | RAM network inhibition [7] 5.61%

O=C(CN1CCN(Cc2ccccc2Cl)C1=O)NCC1CCCO1 (stereo not drawn)
inactive: growth inhibition [1] 4.72% | growth inhibition [2] -0.62% | viability increase [3] -2.68% | viability [4] 97.2% | viability [5] 95.5% | inhibition [6] 0.35% | RAM network inhibition [7] 1.49%

CCOC(=O)CN1CC23C=CC(O2)C(C(=O)N2CCN(c4ccc(F)cc4)CC2)C3C1=O (stereo not drawn)
inactive: growth inhibition [1] 7.71% | growth inhibition [2] 5.64% | viability increase [3] -2.12% | viability [4] 86.7% | viability [5] 93.2% | inhibition [6] 1.45% | RAM network inhibition [7] -0.56%

COC(=O)c1nnn(Cc2ccccc2)c1N
inactive: growth inhibition [1] -6.96% | growth inhibition [2] -7.86% | viability increase [3] -1.68% | viability [4] 103% | viability [5] 98.8% | inhibition [6] 0.585% | RAM network inhibition [7] 0.17%

COc1ccccc1-c1nc(-c2ccccn2)no1
inactive: growth inhibition [1] -10.5% | growth inhibition [2] -2.21% | viability increase [3] -5.99% | viability [4] 45.5% | viability [5] 39.7% | inhibition [6] 0.975% | RAM network inhibition [7] 0.42%

Cc1ccc(C(=O)c2cc3c(cc2N)OCCO3)cc1
inactive: growth inhibition [1] -11.6% | growth inhibition [2] -21.8% | viability increase [3] -3.61% | viability [4] 91.2% | viability [5] 89.2% | inhibition [6] 0.27% | RAM network inhibition [7] 3.36%

N#CC1=C2SCN(Cc3ccccc3)CN2C(=O)CC1c1cccs1 (stereo not drawn)
inactive: growth inhibition [1] 9.16% | growth inhibition [2] 30.2% | viability increase [3] -2.91% | viability [4] 94.3% | viability [5] 86% | inhibition [6] 0.535% | RAM network inhibition [7] 4.04%

COCCCNC(=O)CN(c1ccc(Cl)c(Cl)c1)S(C)(=O)=O
inactive: growth inhibition [1] 0.93% | growth inhibition [2] -7.01% | viability increase [3] -1.44% | viability [4] 99.4% | viability [5] 101% | inhibition [6] 0.96% | RAM network inhibition [7] -0.77%

Cc1cccc(Nc2ncnc3nc[nH]c23)c1
inactive: growth inhibition [1] 3.02% | growth inhibition [2] 32.5% | viability increase [3] -1.96% | viability [4] 101% | viability [5] 97.6% | inhibition [6] 2.31% | RAM network inhibition [7] 3.11%

COc1cccc(N2C(=O)C3ON(c4ccccc4)C(c4cccs4)C3C2=O)c1 (stereo not drawn)
inactive: growth inhibition [1] -13% | growth inhibition [2] 15.5% | viability increase [3] -0.83% | viability [4] 107% | viability [5] 97.8% | inhibition [6] 2.65% | RAM network inhibition [7] 4.23%

CCSc1nnc(NC(=O)CC)s1
inactive: growth inhibition [1] -14.2% | growth inhibition [2] -13.4% | viability increase [3] 1.42% | viability [4] 106% | viability [5] 99% | inhibition [6] 1.21% | RAM network inhibition [7] -0.32%

COc1ccc(CN2CCNC(=O)C2CC(=O)O)c(OC)c1 (stereo not drawn)
inactive: growth inhibition [1] -18.7% | growth inhibition [2] -24% | viability increase [3] -2.1% | viability [4] 105% | viability [5] 93.1% | inhibition [6] 2.47% | RAM network inhibition [7] 1.42%

Cc1oc(-c2ccc(Cl)cc2)nc1CN1CCCC(C(=O)NCCCN2CCCC2=O)C1 (stereo not drawn)
inactive: growth inhibition [1] -14.7% | growth inhibition [2] -21.4% | viability increase [3] -0.61% | viability [4] 63.8% | viability [5] 78.7% | inhibition [6] 1.73% | RAM network inhibition [7] 0.96%

COC(=O)CC1Oc2ccccc2N(Cc2ccccc2)C1=O (stereo not drawn)
inactive: growth inhibition [1] -21.8% | growth inhibition [2] -15.5% | viability increase [3] -0.13% | viability [4] 92.2% | viability [5] 92.5% | inhibition [6] 1.56% | RAM network inhibition [7] 3.83%
